Measured values from PMC9827987 (Chemmedchem, 2022).
Where two headings read alike, the source gives them in different places.

Experiments:
[1] = target: PfDHFR-WT (Plasmodium falciparum, UniProt P13922, N108S/R59C); assay: DHFR enzyme inhibition assay, wild type; format: biochemical
[2] = system: P. falciparum TM4/8.2 (wild type PfDHFR); assay: In vitro antimalarial activity, 3H-hypoxanthine incorporation, TM4/8.2; format: cell-based; details: Plasmodium falciparum
[3] = system: KB cells; assay: Cytotoxicity, sulforhodamine B staining, KB; format: cell-based; details: Homo sapiens, read-out: IC50 KB
[4] = target: T1, HsDHFR (Homo sapiens, UniProt P00374); assay: biochemical
T1 sequence (P00374 1-187): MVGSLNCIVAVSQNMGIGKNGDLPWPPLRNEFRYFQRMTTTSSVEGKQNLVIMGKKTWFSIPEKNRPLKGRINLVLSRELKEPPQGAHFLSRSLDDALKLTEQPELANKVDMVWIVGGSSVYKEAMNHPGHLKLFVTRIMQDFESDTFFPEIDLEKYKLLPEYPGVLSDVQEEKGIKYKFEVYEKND

[5] = system: P. falciparum V1/S (QM PfDHFR); assay: In vitro antimalarial activity, 3H-hypoxanthine incorporation, V1S; format: cell-based; details: Plasmodium falciparum, read-out: IC50 PfV1S
Summary of the method: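 P. falciparum V1/S (quadruple-mutant PfDHFR, chloroquine-resistant) grown in human erythrocytes at 37 °C under 3% CO2. Medium was RPMI 1640 with 25 mM HEPES, 0.2% NaHCO3, 40 µg/mL gentamicin and 8% human serum. Activity was measured by ³H-hypoxanthine incorporation.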

[6] = target: PfDHFR-QM (Plasmodium falciparum, UniProt P13922, I164L/N51I); assay: DHFR enzyme inhibition assay, quadruple mutant; format: biochemical
[7] = read-out: IC50 PfTM4/8.2, WT P. falciparum, drug sensitive strain

| Structure (SMILES) | Ki [1] | IC50 ([2]; read-out: IC50 PfTM4/8.2) | IC50 [3] | Ki [4] | IC50 [5] | Ki [6] | IC50 [2, 7] |
| --- | --- | --- | --- | --- | --- | --- | --- |
| COc1ccccc1CCNCc1c(N)nc(N)nc1-c1ccccc1 [7 a, 6‐Phenyl‐5‐{[(2‐methoxyphenethyl)amino]methyl}pyrimidine‐2,4‐diamine] | 0.243 ± 0.021 µM | 27 ± 3 µM | > 100 µM | > 500 µM | 54 ± 2 µM | 0.208 ± 0.003 µM |  |
| COc1cccc(CCNCc2c(N)nc(N)nc2-c2ccccc2)c1 [7 b, 6‐Phenyl‐5‐{[(3‐methoxyphenethyl)amino]methyl}pyrimidine‐2,4‐diamine] | 0.107 ± 0.003 µM | 27 ± 4 µM | > 100 µM | > 500 µM | 48 ± 1 µM | 0.074 ± 0.001 µM |  |
| COc1ccc(CCNCc2c(N)nc(N)nc2-c2ccccc2)cc1 [7 c, 6‐Phenyl‐5‐{[(4‐methoxyphenethyl)amino]methyl}pyrimidine‐2,4‐diamine] | 0.086 ± 0.013 µM | 28 ± 5 µM | > 100 µM | > 500 µM | 34 ± 2 µM | 0.069 ± 0.005 µM |  |
| COc1ccccc1CCNCc1c(N)nc(N)nc1C1CC1 [7 d, 6‐Cyclopropyl‐5‐{[(2‐methoxyphenethyl)amino]methyl}pyrimidine‐2,4‐diamine] | 0.015 ± 0.001 µM |  | > 100 µM | 1.59 ± 0.029 µM | 35 ± 4 µM | 0.031 ± 0.002 µM | 25 ± 1 µM |
| COc1cccc(CCNCc2c(N)nc(N)nc2C2CC2)c1 [7 e, 6‐Cyclopropyl‐5‐{[(3‐methoxyphenethyl)amino]methyl}pyrimidine‐2,4‐diamine] | 0.0044 ± 0.0002 µM |  | 74 ± 4 µM | 1.04 ± 0.034 µM | 13 ± 1 µM | 0.026 ± 0.0005 µM | 4.2 ± 0.2 µM |
| COc1ccc(CCNCc2c(N)nc(N)nc2C2CC2)cc1 [7 f, 6‐Cyclopropyl‐5‐{[(4‐methoxyphenethyl)amino]methyl}pyrimidine‐2,4‐diamine] | 0.0035 ± 0.0004 µM |  | 72 ± 1 µM | 0.647 ± 0.006 µM | 15 ± 3 µM | 0.029 ± 0.0006 µM | 3.5 ± 0.2 µM |
| Nc1nc(N)c(CNCCc2ccccc2F)c(C2CC2)n1 [7 g, 6‐Cyclopropyl‐5‐{[(2‐fluorophenethyl)amino]methyl}pyrimidine‐2,4‐diamine] | 0.0082 ± 0.0003 µM |  | > 100 µM | 0.205 ± 0.001 µM | 25 ± 2 µM | 0.031 ± 0.002 µM | 12 ± 5 µM |
| Nc1nc(N)c(CNCCc2cccc(F)c2)c(C2CC2)n1 [7 h, 6‐Cyclopropyl‐5‐{[(3‐fluorophenethyl)amino]methyl}pyrimidine‐2,4‐diamine] | 0.01 ± 0.0003 µM |  | > 100 µM | 0.458 ± 0.031 µM | 20 ± 2 µM | 0.026 ± 0.002 µM | 4.2 ± 0.3 µM |
| Nc1nc(N)c(CNCCc2ccc(F)cc2)c(C2CC2)n1 [7 i, 6‐Cyclopropyl‐5‐{[(4‐fluorophenethyl)amino]methyl}pyrimidine‐2,4‐diamine] | 0.0057 ± 0.0005 µM |  | > 100 µM | 0.212 ± 0.012 µM | 48 ± 5 µM | 0.035 ± 0.002 µM | 23 ± 3 µM |
| Nc1nc(N)c(CNCCc2ccccc2Cl)c(C2CC2)n1 [7 j, 6‐Cyclopropyl‐5‐{[(2‐chlorophenethyl)amino]methyl}pyrimidine‐2,4‐diamine] | 0.0093 ± 0.0005 µM |  | 83 ± 7 µM | 0.304 ± 0.016 µM | 17 ± 3 µM | 0.023 ± 0.0006 µM | 0.4 ± 0.01 µM |
| Nc1nc(N)c(CNCCc2cccc(Cl)c2)c(C2CC2)n1 [7 k, 6‐Cyclopropyl‐5‐{[(3‐chlorophenethyl)amino]methyl}pyrimidine‐2,4‐diamine] | 0.0025 ± 0.0001 µM |  | 82 ± 13 µM | 0.345 ± 0.007 µM | 14 ± 4 µM | 0.02 ± 0.0009 µM | 4.2 ± 0.9 µM |
| Nc1nc(N)c(CNCCc2ccc(Cl)cc2)c(C2CC2)n1 [7 l, 6‐Cyclopropyl‐5‐{[(4‐chlorophenethyl)amino]methyl}pyrimidine‐2,4‐diamine] | 0.0025 ± 0.0002 µM |  | 70 ± 0.5 µM | 0.142 ± 0.006 µM | 18 ± 3 µM | 0.027 ± 0.0001 µM | 5 ± 0.6 µM |
| Nc1nc(N)c(CNCCc2ccc(Cl)cc2Cl)c(C2CC2)n1 [7 m, 6‐Cyclopropyl‐5‐{[(2,4‐dichlorophenethyl)amino]methyl}pyrimidine‐2,4‐diamine] | 0.002 ± 3e-05 µM |  | 66 ± 2 µM | 0.131 ± 0.005 µM | 6.3 ± 1.2 µM |  | 3.6 ± 0.2 µM |
| Nc1nc(N)c(CNCCc2ccc(Cl)c(Cl)c2)c(C2CC2)n1 [7 n, 6‐Cyclopropyl‐5‐{[(3,4‐dichlorophenethyl)amino]methyl}pyrimidine‐2,4‐diamine] | 0.0013 ± 6e-05 µM |  | 23 ± 0.5 µM | 0.202 ± 0.006 µM | 4.4 ± 0.1 µM | 0.013 ± 4e-05 µM | 3.3 ± 0.1 µM |
| COc1ccccc1CCNCc1c(N)nc(N)nc1C1CCCCC1 [7 o, 6‐Cyclohexyl‐5‐{[(2‐methoxyphenethyl)amino]methyl}pyrimidine‐2,4‐diamine] | 0.128 ± 0.009 µM | 3.7 ± 0.3 µM | 22 ± 0.3 µM | > 500 µM | 9.4 ± 1.9 µM | 0.126 ± 0.009 µM |  |
| COc1cccc(CCNCc2c(N)nc(N)nc2C2CCCCC2)c1 [7 p, 6‐Cyclohexyl‐5‐{[(3‐methoxyphenethyl)amino]methyl}pyrimidine‐2,4‐diamine] | 0.031 ± 0.005 µM | 3.5 ± 0.2 µM | 23 ± 0.3 µM | > 500 µM | 4.1 ± 0.3 µM | 0.056 ± 0.002 µM |  |
| COc1ccc(CCNCc2c(N)nc(N)nc2C2CCCCC2)cc1 [7 q, 6‐Cyclohexyl‐5‐{[(4‐methoxyphenethyl)amino]methyl}pyrimidine‐2,4‐diamine] | 0.032 ± 0.001 µM | 1.8 ± 0.1 µM | 23 ± 0.2 µM | > 500 µM | 3.7 ± 0.2 µM | 0.055 ± 0.002 µM |  |
| Nc1nc(N)c(CNCCc2ccccc2F)c(C2CCCCC2)n1 [7 r, 6‐Cyclohexyl‐5‐{[(2‐fluorophenethyl)amino]methyl}pyrimidine‐2,4‐diamine] | 0.061 ± 0.0015 µM | 4.1 ± 0.7 µM | 48 ± 14 µM | > 500 µM | 16 ± 2 µM | 0.083 ± 0.001 µM |  |
| Nc1nc(N)c(CNCCc2cccc(F)c2)c(C2CCCCC2)n1 [7 s, 6‐Cyclohexyl‐5‐{[(3‐fluorophenethyl)amino]methyl}pyrimidine‐2,4‐diamine] | 0.076 ± 0.005 µM | 3 ± 0.4 µM | 62 ± 3 µM | > 500 µM | 11 ± 2 µM | 0.074 ± 0.002 µM |  |
| Nc1nc(N)c(CNCCc2ccc(F)cc2)c(C2CCCCC2)n1 [7 t, 6‐Cyclohexyl‐5‐{[(4‐fluorophenethyl)amino]methyl}pyrimidine‐2,4‐diamine] | 0.08 ± 0.009 µM | 2.2 ± 0.1 µM | 56 ± 5 µM | > 250 µM | 7 ± 2 µM | 0.136 ± 0.007 µM |  |
| Nc1nc(N)c(CNCCc2ccccc2Cl)c(C2CCCCC2)n1 [7 u, 6‐Cyclohexyl‐5‐{[(2‐chlorophenethyl)amino]methyl}pyrimidine‐2,4‐diamine] | 0.022 ± 0.002 µM | 3.3 ± 0.3 µM | 22 ± 0.05 µM | > 250 µM | 16 ± 1 µM | 0.038 ± 0.001 µM |  |
| Nc1nc(N)c(CNCCc2cccc(Cl)c2)c(C2CCCCC2)n1 [7 v, 6‐Cyclohexyl‐5‐{[(3‐chlorophenethyl)amino]methyl}pyrimidine‐2,4‐diamine] | 0.025 ± 0.001 µM | 3.1 ± 0.4 µM | 23 ± 0.2 µM | > 250 µM | 4 ± 0.2 µM | 0.036 ± 0.004 µM |  |
| Nc1nc(N)c(CNCCc2ccc(Cl)cc2)c(C2CCCCC2)n1 [7 w, 6‐Cyclohexyl‐5‐{[(4‐chlorophenethyl)amino]methyl}pyrimidine‐2,4‐diamine] |  | 3.1 ± 0.2 µM | 23 ± 0.2 µM | > 500 µM | 4.5 ± 0.3 µM | 0.06 ± 0.001 µM |  |
| Nc1nc(N)c(CNCCc2ccc(Cl)cc2Cl)c(C2CCCCC2)n1 [7 x, 6‐Cyclohexyl‐5‐{[(2,4‐dichlorophenethyl)amino]methyl}pyrimidine‐2,4‐diamine] | 0.007 ± 0.0003 µM | 2.5 ± 0.4 µM | 62 ± 3 µM | > 250 µM | 4.9 ± 0.3 µM | 0.123 ± 0.008 µM |  |
| Nc1nc(N)c(CNCCc2ccc(Cl)c(Cl)c2)c(C2CCCCC2)n1 [7 y, 6‐Cyclohexyl‐5‐{[(3,4‐dichlorophenethyl)amino]methyl}pyrimidine‐2,4‐diamine] | 0.009 ± 0.0007 µM | 3.5 ± 0.3 µM | 22 ± 0.1 µM | > 250 µM | 4 ± 0.3 µM | 0.028 ± 0.003 µM |  |
| CC1(C)N=C(N)N=C(N)N1c1ccc(Cl)cc1 [CYC, cycloguanil, reference compound] |  | 0.03 ± 0.005 µM | > 100 µM |  | 92 ± 6 µM | 0.42 ± 0.13 µM |  |
| CCc1nc(N)nc(N)c1-c1ccc(Cl)cc1 [PYR, pyrimethamine, reference compound] |  | 0.05 ± 0.007 µM | 60 ± 26 µM |  | > 100 µM |  | 0.053 µM |
